Results gathered from unrelated publications.
Compare with care: the assays were run in different laboratories.
PPO3: PPO3 (Agaricus bisporus, UniProt C7FF04)
CNR1: Cannabinoid receptor 1 (CNR1, Homo sapiens, UniProt P21554)

CCOC(=O)Cc1c2c3c(cc(OC)c(OC)c3c3cc(OC)c(OC)cc13)CCN2C
inhibition (5-hydroxytryptamine receptor 2A (HTR2A, Homo sapiens, UniProt P28223); ligand displacement, radioligand; 10 µM): 17%

COc1cc(/C=C/C(=O)O)ccc1OCc1cn(CC(=O)Nc2ccccc2[N+](=O)[O-])nn1
inhibition (PPO3; enzyme activity, inhibitor; 40 µM): 11.5%

CC(C)CC(=O)OC[C@H]1O[C@@](C#N)(c2ccc3c(N)ncnn23)[C@H](O)[C@@H]1O
inhibition (CNR1; cell-free assay; 20 µM): -4%

CCCCC/C=C\[C@H](C)/C=C\C/C=C\Cc1ccccc1CCCC(=O)OC(CO)CO
Emax (CNR1; β-arrestin recruitment, agonist): 10%

COc1cc(/C=C/C(=O)O)ccc1OCc1cn(CC(=O)Nc2cccc([N+](=O)[O-])c2)nn1
inhibition (PPO3; enzyme activity, inhibitor; 40 µM): 12.1%

CCCCC/C=C\C/C=C\C/C=C\Cc1ccccc1CCCC(=O)N[C@H](C)CO
Emax (CNR1; β-arrestin recruitment, agonist): 80%

CN1CCC[C@H]1c1cccnc1
inhibition (Histamine H4 receptor (HRH4, Homo sapiens, UniProt Q9H3N8); ligand displacement; 50 µM): -19.9%

[2H]c1c([2H])c([C@]2([2H])CCCN2C(=O)C(C)(C)Oc2ccc3cn[nH]c3c2)c([2H])c([2H])c1C([2H])([2H])[2H]
remaining binding (Mitogen-activated protein kinase kinase kinase 3 (MAP3K3, Homo sapiens, UniProt Q99759); binding, competition with immobilised ligand; 1 µM): 100%

c1cncc([C@@H]2CCCN2)c1
inhibition (Neuronal acetylcholine receptor; alpha4/beta2 (Rattus norvegicus, UniProt P09483+P12390); ligand displacement, radioligand; 50 µM): 88.1%

COc1cc(/C=C/C(=O)O)ccc1OCc1cn(CC(=O)Nc2ccccc2C)nn1
inhibition (PPO3; enzyme activity, inhibitor; 40 µM): 16%

CCCCCc1ccccc1C/C=C\C/C=C\C/C=C\CCCC(=O)N[C@H](C)CO
Emax (CNR1; β-arrestin recruitment, agonist): 42%

COc1cc(/C=C/C(=O)O)ccc1OCc1cn(CC(=O)Nc2ccc(Cl)cc2)nn1
inhibition (PPO3; enzyme activity, inhibitor; 40 µM): 12.3%

CCCCC/C=C\C/C=C\C/C=C\C/C=C\CCCC(=O)OC(CO)CO
Emax (CNR1; β-arrestin recruitment, agonist): 96%
